Activity calls are given as the source filed them. The calls are words filed in the database; no cut-off is given here. Positions of bridges follow the written chain, without caps; N, C: chain ends. Residues, ends and D or L forms follow the SMILES beside them.
Assays:
[1] = molecular target: T1, Urokinase-type plasminogen activator (Mus musculus, UniProt P06869); assay: Inhibition of uPA in presence of 75% mouse […] measured at 24 hrs
Outline: (§1)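 Peptide was preincubated in 75% murine plasma for 0–24 h (sampled at 0, 2, 8 and 24 h). Residual uPA-inhibitory activity was then measured and expressed as IC50.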

CT26 [2] = assay: Cytotoxicity against mouse CT26 cells at 100 uM; assay type: cell-based; conditions: ct26, 100 µM
CT26 [3] = assay: Antimetastatic activity against mouse CT26 cells allografted in Balb/c mouse assessed as prolongation of mouse survival time at 11.3 mg/kg, ip administered daily for 15 days; assay type: functional, organism-based
[4] = Stability in 75% mouse plasma assessed as protease-mediated compound degradation measured 24 hrs post dose; assay type: ADME, cell-free; outline: as §1
[5] = molecular target: T1, Urokinase-type plasminogen activator; assay: Inhibition of uPA in presence of 75% mouse […] measured at 2 hrs; outline: as §1
[6] = molecular target: Tissue-type plasminogen activator (Mus musculus, UniProt P11214); assay: Inhibition of mouse tissue-type plasminogen activator preincubated for 15 mins followed by chromogenic substrate addition
Sequence of Tissue-type plasminogen activator (P11214 whole entry): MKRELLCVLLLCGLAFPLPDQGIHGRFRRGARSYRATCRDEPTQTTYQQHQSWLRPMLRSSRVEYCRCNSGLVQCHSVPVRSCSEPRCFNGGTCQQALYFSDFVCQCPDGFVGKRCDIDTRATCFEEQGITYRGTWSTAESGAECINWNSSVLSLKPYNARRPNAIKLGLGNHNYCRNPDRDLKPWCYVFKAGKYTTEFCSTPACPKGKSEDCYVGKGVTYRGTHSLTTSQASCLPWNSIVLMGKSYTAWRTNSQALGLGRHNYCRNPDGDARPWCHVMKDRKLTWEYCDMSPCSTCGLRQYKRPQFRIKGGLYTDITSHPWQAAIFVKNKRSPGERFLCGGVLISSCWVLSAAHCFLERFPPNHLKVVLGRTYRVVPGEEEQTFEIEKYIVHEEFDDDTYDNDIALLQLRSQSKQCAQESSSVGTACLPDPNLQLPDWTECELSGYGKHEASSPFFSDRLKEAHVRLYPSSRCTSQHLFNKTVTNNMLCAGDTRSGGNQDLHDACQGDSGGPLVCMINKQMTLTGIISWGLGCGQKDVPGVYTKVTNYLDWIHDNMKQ

[7] = molecular target: T1, Urokinase-type plasminogen activator; assay: Inhibition of uPA in presence of 75% mouse […] measured at 8 hrs; outline: as §1
Prothrombin [8] = molecular target: Prothrombin (Mus musculus, UniProt P19221); assay: Inhibition of mouse thrombin preincubated for 15 mins followed by chromogenic substrate addition
Prothrombin [9] = molecular target: Prothrombin (Homo sapiens, UniProt P00734); assay: Inhibition of human thrombin preincubated for 15 mins followed by chromogenic substrate addition
[10] = molecular target: Urokinase-type plasminogen activator (Mus musculus) (UniProt P06869); assay: Potency index, ratio of Ki for LD1 to Ki for test compound for inhibition of mouse uPA preincubated for 15 mins followed by chromogenic substrate addition
Sequence of Urokinase-type plasminogen activator (Mus musculus) (P06869 21-178 limits assumed): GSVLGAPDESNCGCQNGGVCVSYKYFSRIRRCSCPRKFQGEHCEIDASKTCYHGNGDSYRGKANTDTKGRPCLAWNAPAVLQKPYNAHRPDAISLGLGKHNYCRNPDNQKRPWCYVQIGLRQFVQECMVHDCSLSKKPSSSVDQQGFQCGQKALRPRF
Sequence of Urokinase-type plasminogen activator (Mus musculus) (P06869 180-433 limits assumed): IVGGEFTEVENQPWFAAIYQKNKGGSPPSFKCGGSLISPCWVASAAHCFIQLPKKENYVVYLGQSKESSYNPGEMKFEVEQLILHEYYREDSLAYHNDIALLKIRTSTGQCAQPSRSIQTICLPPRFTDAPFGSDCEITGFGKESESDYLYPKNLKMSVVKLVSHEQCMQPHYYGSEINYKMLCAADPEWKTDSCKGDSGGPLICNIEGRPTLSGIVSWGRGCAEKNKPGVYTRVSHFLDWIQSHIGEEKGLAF

[11] = Toxicity in Balb/c mouse allografted with mouse CT26 cells assessed as effect on body weight at 1.13 to 11.3 mg/kg, ip administered daily for 15 days; assay type: organism-based; conditions: in vivo, 360 h
[12] = Drug level in blood of GFP-fused mouse CT26 cells allografted in Balb/c mouse at 11.3 mg/kg, ip administered daily for 15 days; assay type: ADME, organism-based; conditions: read-out: Drug uptake
CT26 [13] = assay: Antimetastatic activity against GFP-fused mouse CT26 cells allografted in Balb/c mouse assessed as reduction genomic DNA of metastatic cells at 1.13 mg/kg, ip administered daily for 15 days by qPCR analysis; assay type: functional, organism-based
Outline: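 Lung-metastasis model: male Balb/c (~20 g, 6/group) given 10^6 GFP-CT-26 cells iv, then daily ip dosing from Day 1 to 15, killed on Day 16. Total DNA (200 ng) from homogenized lungs went to SYBR Green qPCR (287 bp amplicon, 45 cycles). The standard curve used CT-26 genomic DNA spiked into normal lung DNA at 0.135–100%.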

Plasminogen [14] = molecular target: Plasminogen (Mus musculus, UniProt P20918); assay: Inhibition of mouse plasmin preincubated for 15 mins followed by chromogenic substrate addition
Sequence of Plasminogen (Mus musculus, UniProt P20918) (P20918 98-581 limits assumed): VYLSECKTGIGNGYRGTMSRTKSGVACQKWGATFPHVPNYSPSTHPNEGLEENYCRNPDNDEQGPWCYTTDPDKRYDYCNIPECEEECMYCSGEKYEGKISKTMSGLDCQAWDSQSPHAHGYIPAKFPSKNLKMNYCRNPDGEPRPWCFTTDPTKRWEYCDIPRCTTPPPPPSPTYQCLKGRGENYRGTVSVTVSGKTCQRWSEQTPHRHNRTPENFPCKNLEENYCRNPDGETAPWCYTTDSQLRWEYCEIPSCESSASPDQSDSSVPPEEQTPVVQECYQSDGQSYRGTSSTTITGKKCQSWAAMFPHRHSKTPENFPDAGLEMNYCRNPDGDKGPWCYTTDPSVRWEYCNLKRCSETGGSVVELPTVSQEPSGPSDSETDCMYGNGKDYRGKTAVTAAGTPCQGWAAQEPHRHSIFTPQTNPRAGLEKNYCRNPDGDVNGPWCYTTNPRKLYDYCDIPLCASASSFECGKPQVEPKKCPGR
Sequence of Plasminogen (Mus musculus, UniProt P20918) (P20918 582-812 limits assumed): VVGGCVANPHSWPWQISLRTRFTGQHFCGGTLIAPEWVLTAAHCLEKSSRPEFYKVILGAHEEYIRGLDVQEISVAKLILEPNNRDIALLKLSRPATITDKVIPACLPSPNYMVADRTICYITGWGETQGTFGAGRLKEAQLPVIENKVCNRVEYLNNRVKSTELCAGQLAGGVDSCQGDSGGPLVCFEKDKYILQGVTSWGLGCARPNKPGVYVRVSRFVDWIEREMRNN

[15] = molecular target: T1, Urokinase-type plasminogen activator; assay: Inhibition of mouse uPA preincubated for 15 mins followed by chromogenic substrate addition
[16] = molecular target: T1, Urokinase-type plasminogen activator; assay: Binding affinity to mouse uPA by SPR assay
Coagulation factor XI = Coagulation factor XI (Homo sapiens, UniProt P03951); assay: Inhibition of human factor 11a preincubated for 15 mins followed by chromogenic substrate addition
Sequence of Coagulation factor XI (P03951 19-387 limits assumed): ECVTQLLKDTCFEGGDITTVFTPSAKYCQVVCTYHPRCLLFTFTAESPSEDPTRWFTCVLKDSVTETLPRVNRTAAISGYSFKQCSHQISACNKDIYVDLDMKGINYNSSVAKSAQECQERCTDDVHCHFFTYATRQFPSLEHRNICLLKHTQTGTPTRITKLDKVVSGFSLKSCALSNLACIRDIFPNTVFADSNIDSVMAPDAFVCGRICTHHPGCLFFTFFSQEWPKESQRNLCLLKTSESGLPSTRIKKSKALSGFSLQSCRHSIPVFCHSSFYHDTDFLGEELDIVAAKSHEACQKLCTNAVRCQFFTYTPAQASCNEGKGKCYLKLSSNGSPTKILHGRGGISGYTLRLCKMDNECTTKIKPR
Sequence of Coagulation factor XI (P03951 388-625 limits assumed): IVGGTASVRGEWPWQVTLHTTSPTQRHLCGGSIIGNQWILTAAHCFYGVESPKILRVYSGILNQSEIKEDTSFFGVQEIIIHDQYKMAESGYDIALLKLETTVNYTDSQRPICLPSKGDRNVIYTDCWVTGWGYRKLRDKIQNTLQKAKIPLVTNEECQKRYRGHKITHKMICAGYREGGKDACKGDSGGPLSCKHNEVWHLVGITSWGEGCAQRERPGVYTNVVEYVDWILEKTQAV

CT26 [17] = assay: Anti-tumor activity against […] mouse CT26 cells allografted in Balb/c mouse assessed as tumor growth inhibition at 1.13 mg/kg, ip administered daily for 15 days and measured on day 16 […]; assay type: functional; conditions: read-out: TGI
Outline: (§2)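 CT-26 cells implanted subcutaneously in right flank of Balb/c mice; once tumors reached about 150~200 mm3, daily intraperitoneal dosing with peptide or saline for 15 days. Mice sacrificed on Day 16; tumors resected and weighed; tumor growth reduction relative to saline group.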

CT26 [18] = assay: Antimetastatic activity against GFP-fused mouse CT26 cells allografted in Balb/c mouse assessed as reduction in tumor nodule numbers at 1.13 mg/kg, ip administered daily for 15 days by fluorescence-based assay; assay type: functional, organism-based
Outline: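 Male Balb/c mice received 10^6 GFP-CT-26 cells iv and daily ip dosing on Days 1–15. On Day 16, pleural-surface tumor nodules per lung were counted after soaking in formaldehyde.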

[19] = molecular target: T2, Suppressor of tumorigenicity 14 protein (Homo sapiens, UniProt Q9Y5Y6); assay: Inhibition of human matriptase preincubated for 15 mins followed by chromogenic substrate addition
T2 sequence (Q9Y5Y6 whole entry): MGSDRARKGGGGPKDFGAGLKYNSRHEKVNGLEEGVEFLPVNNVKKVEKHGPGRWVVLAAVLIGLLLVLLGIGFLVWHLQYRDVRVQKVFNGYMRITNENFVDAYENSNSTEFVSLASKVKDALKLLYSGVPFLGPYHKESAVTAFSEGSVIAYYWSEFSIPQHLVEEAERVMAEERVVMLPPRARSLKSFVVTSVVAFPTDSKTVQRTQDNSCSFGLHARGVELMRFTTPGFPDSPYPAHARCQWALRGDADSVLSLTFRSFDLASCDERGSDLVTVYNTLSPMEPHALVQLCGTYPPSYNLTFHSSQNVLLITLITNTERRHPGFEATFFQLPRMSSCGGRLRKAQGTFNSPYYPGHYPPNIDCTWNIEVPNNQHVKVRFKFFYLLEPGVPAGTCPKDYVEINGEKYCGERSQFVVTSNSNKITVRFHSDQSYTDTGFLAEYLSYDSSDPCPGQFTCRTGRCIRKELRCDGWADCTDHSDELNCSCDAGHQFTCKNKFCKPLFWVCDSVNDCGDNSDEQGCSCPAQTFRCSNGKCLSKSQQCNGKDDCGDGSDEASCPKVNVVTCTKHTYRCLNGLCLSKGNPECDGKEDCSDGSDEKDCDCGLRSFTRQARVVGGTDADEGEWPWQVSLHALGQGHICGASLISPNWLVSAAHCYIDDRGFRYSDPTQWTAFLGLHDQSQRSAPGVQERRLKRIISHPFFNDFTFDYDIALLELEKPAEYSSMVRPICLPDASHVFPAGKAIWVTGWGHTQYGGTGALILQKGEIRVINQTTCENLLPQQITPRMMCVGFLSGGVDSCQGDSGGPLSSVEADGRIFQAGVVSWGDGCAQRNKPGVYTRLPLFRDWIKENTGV

CT26 [20] = assay: Anti-tumor activity against GFP expressing mouse CT26 cells allografted in Balb/c mouse assessed as tumor growth inhibition at 11.3 mg/kg, ip administered daily for 15 days and measured on day 16 […]; assay type: functional; conditions: read-out: TGI; outline: as §2
CT26 [21] = assay: Antimetastatic activity against GFP-fused mouse CT26 cells allografted in Balb/c mouse assessed as reduction in hyperplastic weights at 1.13 mg/kg, ip administered daily for 15 days by fluorescence-based assay; assay type: functional, organism-based
Outline: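 GFP-CT-26 cells (10^6) iv into male Balb/c, daily ip treatment Days 1–15, lungs resected and weighed at sacrifice on Day 16. Hyperplastic weight is lung weight minus the mean weight of lungs from non-implanted normal mice.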

Plasma kallikrein = Plasma kallikrein (Homo sapiens, UniProt P03952); assay: Inhibition of human plasma kallikrein preincubated for 15 mins followed by chromogenic substrate addition
Sequence of Plasma kallikrein (P03952 20-390 limits assumed): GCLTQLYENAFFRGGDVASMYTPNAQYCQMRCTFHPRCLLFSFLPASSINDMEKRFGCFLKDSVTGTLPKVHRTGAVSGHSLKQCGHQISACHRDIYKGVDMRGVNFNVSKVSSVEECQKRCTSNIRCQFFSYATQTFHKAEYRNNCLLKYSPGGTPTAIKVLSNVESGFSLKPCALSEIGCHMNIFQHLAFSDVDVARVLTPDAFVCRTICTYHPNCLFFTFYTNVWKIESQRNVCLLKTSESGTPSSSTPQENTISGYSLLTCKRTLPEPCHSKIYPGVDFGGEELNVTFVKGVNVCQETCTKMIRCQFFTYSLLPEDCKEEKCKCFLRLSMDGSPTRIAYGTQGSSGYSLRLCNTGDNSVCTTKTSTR
Sequence of Plasma kallikrein (P03952 391-638 limits assumed): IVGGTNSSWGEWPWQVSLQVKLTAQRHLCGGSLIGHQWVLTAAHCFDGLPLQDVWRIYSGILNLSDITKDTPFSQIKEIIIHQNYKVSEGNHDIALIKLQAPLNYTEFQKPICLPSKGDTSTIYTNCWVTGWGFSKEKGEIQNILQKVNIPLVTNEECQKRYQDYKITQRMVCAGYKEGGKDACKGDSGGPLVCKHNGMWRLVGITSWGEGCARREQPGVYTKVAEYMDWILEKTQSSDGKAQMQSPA

Plasminogen [22] = molecular target: Plasminogen (Homo sapiens, UniProt P00747); assay: Inhibition of human plasmin preincubated for 15 mins followed by chromogenic substrate addition
Sequence of Plasminogen (Homo sapiens, UniProt P00747) (P00747 97-580 limits assumed): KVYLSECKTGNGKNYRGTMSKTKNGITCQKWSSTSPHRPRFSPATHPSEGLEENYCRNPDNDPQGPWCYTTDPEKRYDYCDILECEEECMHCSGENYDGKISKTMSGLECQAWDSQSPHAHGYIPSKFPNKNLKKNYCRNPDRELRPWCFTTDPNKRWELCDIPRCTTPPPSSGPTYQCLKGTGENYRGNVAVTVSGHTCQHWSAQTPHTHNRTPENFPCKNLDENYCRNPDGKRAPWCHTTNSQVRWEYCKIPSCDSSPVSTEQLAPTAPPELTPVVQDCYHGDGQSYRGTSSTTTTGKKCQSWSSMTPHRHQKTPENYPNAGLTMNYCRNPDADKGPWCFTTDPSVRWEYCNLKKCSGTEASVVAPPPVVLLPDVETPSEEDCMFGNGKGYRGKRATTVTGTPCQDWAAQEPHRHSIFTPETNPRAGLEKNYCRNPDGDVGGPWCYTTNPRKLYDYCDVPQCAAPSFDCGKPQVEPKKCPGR
Sequence of Plasminogen (Homo sapiens, UniProt P00747) (P00747 581-810 limits assumed): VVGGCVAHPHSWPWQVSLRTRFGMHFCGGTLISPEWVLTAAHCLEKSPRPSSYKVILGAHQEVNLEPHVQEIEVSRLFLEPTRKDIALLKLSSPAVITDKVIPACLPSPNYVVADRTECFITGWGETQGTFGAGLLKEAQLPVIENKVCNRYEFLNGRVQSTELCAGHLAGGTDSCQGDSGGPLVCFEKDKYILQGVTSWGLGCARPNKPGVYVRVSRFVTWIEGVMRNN

T1 sequence (P06869 21-178 limits assumed): as the sequence (P06869 21-178 limits assumed) above
T1 sequence (P06869 180-433 limits assumed): as the sequence (P06869 180-433 limits assumed) above

SMILES: CC[C@H](C)[C@@H]1NC(=O)[C@H](Cc2ccc(O)cc2)NC(=O)[C@H](CCCNC(=N)N)NC(=O)[C@H](CO)NC(=O)[C@H](Cc2ccc(O)cc2)NC(=O)[C@H](C)NC(=O)[C@@H]2CCCN2C(=O)[C@@H](N)CSSC[C@@H](C(=O)O)NC(=O)CNC1=O (H-CPAYSRYIGC-OH; disulfide 1-10)
- IC50 [1]: 70.7 nM
- Activity (CT26 [2]): Non-Toxic
- Activity (CT26 [3]): inactive
- Stability [4]: Unstable
- IC50 [5]: 11.9 nM
- Ki [6]: > 25000 nM
- IC50 [7]: 11.3 nM
- Ki (Prothrombin [8]): > 25000 nM
- Ki (Prothrombin [9]): > 25000 nM
- Ratio Ki [10]: 81
- Activity [11]: Non-Toxic
- concentration at 360 h [12]: 100 µM
- Activity (CT26 [13]): inactive
- Ki (Plasminogen [14]): > 25000 nM
- Ki [15]: 6.8 nM
- Kd [16]: 2.4 nM
- Ki (Coagulation factor XI): > 25000 nM
- inhibition in vivo at 1.13 mg/kg (CT26 [17]): 36.1%
- Activity (CT26 [18]): inactive
- Ki [19]: > 25000 nM
- inhibition in vivo at 11.3 mg/kg (CT26 [20]): 56.8%
- Activity (CT26 [21]): inactive
- Ki (Plasma kallikrein): > 25000 nM
- Ki (Plasminogen [22]): > 25000 nM
